≈ marks a conversion by molar mass, not a printed value.
What was measured:
Candida albicans = assay: Antimicrobial activity against Candida albicans incubated for 24 hrs by CLSI protocol based method; assay type: functional
P388 = assay: Cytotoxicity against mouse P388 cells assessed as reduction in cell viability by MTT assay; assay type: functional, cell-based
Procedure, shortened: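 P388 murine leukemia cells were maintained in DMEM with 10% FBS and penicillin-streptomycin. After compound exposure, MTT (15 μL of a 5.0 mg/mL solution) was added for 3 h. The supernatant was removed and formazan dissolved in DMSO. IC50 was derived.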

Bacillus cereus = assay: Antimicrobial activity against Bacillus cereus incubated for 20 hrs by CLSI protocol based method; assay type: functional
Staphylococcus aureus = assay: Antimicrobial activity against methicillin-sensitive Staphylococcus aureus incubated for 20 hrs by CLSI protocol based method; assay type: functional
Escherichia coli = assay: Antimicrobial activity against Escherichia coli W3110 incubated for 20 hrs by CLSI protocol based method; assay type: functional; details: W3110, 20 h

Row | SMILES | MIC (Candida albicans) [µg/mL] | IC50 (P388) [µM] | MIC (Bacillus cereus) [µg/mL] | MIC (Staphylococcus aureus) [µg/mL] | MIC (Escherichia coli) [µg/mL]
1 | Brc1cc(Br)c[n+](CCc2c[nH]c3ccccc23)c1.[Br-] | 100 | 76 | > 100 | > 100 | > 100
2 | [Br-].c1ccc2c(CC[n+]3cccc(-c4c[nH]c5ccccc45)c3)c[nH]c2c1 | 100 | 50 | 25 | 50 | > 100
3 | [Br-].c1cc[n+](CCc2c[nH]c3ccccc23)cc1 | 100 | 53 | > 100 | > 100 | > 100
4 | [Br-].c1ccc2c(CC[n+]3cc(-c4c[nH]c5ccccc45)cc(-c4c[nH]c5ccccc45)c3)c[nH]c2c1 | 12.5 | 1 | 0.78 | 1.56 | > 100
5 | CC1(C)S[C@@H]2[C@H](NC(=O)[C@H](N)c3ccccc3)C(=O)N2[C@H]1C(=O)O [AMPICILLIN] | 100 (≈ 286 µM) |  | 0.063 (≈ 0.18 µM) | 0.5 (≈ 1.43 µM) | 4 (≈ 11.4 µM)
